Experimental findings from ChEMBL document CHEMBL4387703, “Lead optimization and biological evaluation of fragment-based cN-II inhibitors” (Eur J Med Chem, 2019) are described below.

What all share (details): Homo sapiens
Compound in series [1]: O=C(Nc1ncnc2c1ncn2CP(=O)(O)O)c1cccc(-c2ccccc2)c1
The series is described as follows: Noncompetitive inhibition of recombinant cN-II (unknown origin) assessed as substrate Kcat using varying level of IMP as substrate by HPLC method based Lineweaver-Burk plot analysis. The method in brief:
(§1)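 Enzyme, alone or with compound, was mixed with IMP (0.2 to 3 mM) under stirring at 37 °C in imidazole pH 6.5/NaCl/MgCl2 buffer. Samples were taken every 7 s and quenched with 10% perchloric acid. IMP and inosine were quantified by SAX HPLC in 10 mM ammonium phosphate pH 5.5. Data were fitted to competitive, non-competitive, uncompetitive or mixed inhibition equations.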

Compound in series [2]: O=C(Nc1ncnc2c1ncn2CP(=O)(O)O)c1cccc(-c2ccccc2)c1
The series is described as follows: Competitive inhibition of recombinant cN-II (unknown origin) using varying level of IMP as substrate assessed as substrate Kcat by HPLC method based Lineweaver-Burk plot analysis. The method, boiled down:
as §1

Compound in series [3]: O=C(Nc1ncnc2c1ncn2CP(=O)(O)O)c1cccc(-c2ccccc2)c1
The series is described as follows: Uncompetitive inhibition of recombinant cN-II (unknown origin) assessed as substrate Kcat using varying level of IMP as substrate by HPLC method based Lineweaver-Burk plot analysis. The method, boiled down: as §1

Compound in series [4]: O=C(Nc1ncnc2c1ncn2CP(=O)(O)O)c1cccc(-c2ccccc2)c1
The series is described as follows: Mixed type inhibition of recombinant cN-II (unknown origin) assessed as substrate Kcat using varying level of IMP as substrate by HPLC method based Lineweaver-Burk plot analysis. The method in brief:
as §1

Compound in series [5]: O=C(Nc1ncnc2c1ncn2CP(=O)(O)O)c1cccc(-c2ccccc2)c1
The series is described as follows: Noncompetitive inhibition of recombinant cN-II (unknown origin) assessed as substrate Km using varying level of IMP as substrate by HPLC method based Lineweaver-Burk plot analysis. The method in brief: as §1

Compound in series [6]: O=C(Nc1ncnc2c1ncn2CP(=O)(O)O)c1cccc(-c2ccccc2)c1
The series is described as follows: Competitive inhibition of recombinant cN-II (unknown origin) using varying level of IMP as substrate assessed as substrate Km by HPLC method based Lineweaver-Burk plot analysis. The method in brief:
as §1

Compound in series [7]: O=C(Nc1ncnc2c1ncn2CP(=O)(O)O)c1cccc(-c2ccccc2)c1
The series is described as follows: Mixed type inhibition of recombinant cN-II (unknown origin) assessed as substrate Km using varying level of IMP as substrate by HPLC method based Lineweaver-Burk plot analysis. The method, boiled down:
as §1

Compound in series [8]: O=C(Nc1ncnc2c1ncn2CP(=O)(O)O)c1cccc(-c2ccccc2)c1
The series is described as follows: Uncompetitive inhibition of recombinant cN-II (unknown origin) assessed as substrate Km using varying level of IMP as substrate by HPLC method based Lineweaver-Burk plot analysis. The method, boiled down:
as §1

B1: 5'-nucleotidase (Homo sapiens), P21589 (protein)
chain: MCPRAARAPATLLLALGAVLWPAAGAWELTILHTNDVHSRLEQTSEDSSKCVNASRCMGGVARLFTKVQQIRRAEPNVLLLDAGDQYQGTIWFTVYKGAEVAHFMNALRYDAMALGNHEFDNGVEGLIEPLLKEAKFPILSANIKAKGPLASQISGLYLPYKVLPVGDEVVGIVGYTSKETPFLSNPGTNLVFEDEITALQPEVDKLKTLNVNKIIALGHSGFEMDKLIAQKVRGVDVVVGGHSNTFLYTGNPPSKEVPAGKYPFIVTSDDGRKVPVVQAYAFGKYLGYLKIEFDERGNVISSHGNPILLNSSIPEDPSIKADINKWRIKLDNYSTQELGKTIVYLDGSSQSCRFRECNMGNLICDAMINNNLRHTDEMFWNHVSMCILNGGGIRSPIDERNNGTITWENLAAVLPFGGTFDLVQLKGSTLKKAFEHSVHRYGQSTGEFLQVGGIHVVYDLSRKPGDRVVKLDVLCTKCRVPSYDPLKMDEVYKVILPNFLANGGDGFQMIKDELLRHDSGDQDINVVSTYISKMKVIYPAVEGRIKFSTGSHCHGSFSLIFLSLWAVIFVLYQ
As to B1, the turnover number (kcat) (in general, the number of substrate molecules converted per active site and unit of time at saturation) in series [1] is 53.1 s⁻¹; in series [2] it was 49.9 s⁻¹; in series [3], 54.1 s⁻¹; in series [4], 49.9 s⁻¹. The Km (as a rule, the concentration of substrate that gives half-maximal velocity) in series [5] was determined as 1260 µM; in series [6], 1070 µM; in series [7], 1070 µM; in series [8] it was 1360 µM.
